Source: ChEMBL document CHEMBL3739314, “Discovery of Nanomolar Dengue and West Nile Virus Protease Inhibitors Containing a 4-Benzyloxyphenylglycine Residue” (J Med Chem, 2015)
The source made the active and inactive calls. The rule behind the calls is not given here. Square brackets hold non-standard residues; d marks the D form. Peptide text beside a SMILES is read from it. * marks the point of attachment. dPhg = N[C@@H](C(=O)O)c1ccccc1; Bz = O=C(c1ccccc1)*

Legend:
[1] = system: West Nile virus; assay: Inhibition of West Nile virus NS2B-NS3 protease using 2-Abz-Gly-Leu-Lys-Arg-Gly-Gly-[…]-Tyr-NH2 as substrate at 50 uM preincubated with protein for 15 mins followed by substrate addition measured for 15 mins by FRET assay
Procedure, shortened: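 Linked WNV NS2B-NS3 protease (150 nM) was preincubated 15 min with inhibitor (50 μM final) in 50 mM Tris-HCl pH 9, 10% ethylene glycol, 0.0016% Brij 58. […] Percent inhibition was taken from the slope relative to the no-inhibitor control, in triplicate.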

[2] = Inhibition of Dengue virus serotype-2 NS2B-NS3 protease using 2-Abz-Nle-Lys-Arg-Arg-Ser-(3-NO2)-Tyr-NH2 as substrate preincubated with protein for 15 mins followed by substrate addition measured for 15 mins by FRET assay; design: species or system dengue virus type 2
Procedure, shortened: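 DENV-2 NS2B-NS3 linked construct at 30 nM (15 nM in some cases), same pH 9 Tris buffer, 15 min preincubation and FRET read-out. Eight inhibitor concentrations spanned 0–1, 0–2, 0–6 or 0–50 μM, with substrate at 50 μM. IC50 was fitted from triplicates.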

[3] = system: dengue virus type 2; assay: Inhibition of Dengue virus serotype-2 NS2B-NS3 protease using 2-Abz-Nle-Lys-Arg-Arg-Ser-(3-NO2)-Tyr-NH2 as substrate at 50 uM preincubated with protein for 15 mins followed by substrate addition measured for 15 mins by FRET assay
[4] = Cytotoxicity against human HuH7 cells infected with Dengue virus serotype-2 assessed as cell viability after 48 hrs by Cell-Titer-Glo luminescent viability assay; type: cell-based, Huh-7
Procedure, shortened: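 Huh-7 cells (10^4/well) were seeded in DMEM + 10% FBS overnight, then infected with WT DENV-2 (MOI 1) in the presence of compound, triplicate per concentration. After 48 h at 37 °C, medium was replaced with fresh DMEM and viability was read by CellTiter-Glo luminescence. CC50 was determined.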

[5] = Permeability of compound after 5 hrs by PAMPA; type: ADME; details: read-out: permeability
Procedure, shortened: (§1)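 Precoated PAMPA plates were equilibrated 1 h at room temperature. Donor wells received 200 μM compound in PBS, in triplicate, and acceptor wells received PBS. After 5 h at room temperature, donor and acceptor concentrations were quantified by RP-HPLC UV at 254 nm against six-point calibration curves (10–200 μM). Pe and mass retention were calculated by literature formulas.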

[6] = molecular target: Prothrombin (Homo sapiens) (UniProt P00734); assay: Inhibition of thrombin (unknown origin) using Boc-Val-Pro-Arg-AMC as substrate at 25 uM preincubated with protein for 15 mins followed by substrate addition measured for 10 mins by continuous fluorimetric assay relative to control
[7] = molecular target: Trypsin (Homo sapiens) (UniProt P07477+P07478+P35030); assay: Inhibition of trypsin (unknown origin) using Boc-Val-Pro-Arg-AMC as substrate at 25 uM preincubated with protein for 15 mins followed by substrate addition by continuous fluorimetric assay relative to control
[8] = Inhibition of West Nile virus NS2B-NS3 protease using 2-Abz-Gly-Leu-Lys-Arg-Gly-Gly-[…]-Tyr-NH2 as substrate preincubated with protein for 15 mins followed by substrate addition measured for 15 mins by FRET assay
Procedure, shortened: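 WNV NS2B-NS3 linked construct at 75 nM (40 nM in one case) in pH 9 Tris buffer, preincubated 15 min with eight inhibitor concentrations (ranges 0–1 up to 0–50 μM). Substrate was 50 μM, with FRET readout over 15 min. IC50 was fitted from triplicates.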

[9] = Retention time of compound by RP-HPLC analysis; type: physicochemical
[10] = system: dengue virus type 2; assay: Antiviral activity against Dengue virus serotype-2 infected in African green monkey Vero cells after 7 days by virus yield reduction assay; type: functional, organism-based
[11] = Permeability of compound assessed as compound mass retention after 5 hrs by PAMPA; type: ADME; procedure, shortened: as §1
[12] = Half life in Sprague-Dawley rat liver microsomes incubated for 30 mins by UV-HPLC method; type: ADME
Procedure, shortened: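 Pooled male rat liver microsomes (0.2 mg/mL protein) with NADPH (10 mM) in DPBS were preincubated 15 min at 37 °C. Compound (100 μM) was added and incubated at 37 °C; aliquots were taken at 0, 2, 5, 10, 20 and 30 min. Samples were quenched with equal-volume acetonitrile, chilled and centrifuged, and parent remaining was quantified by RP-HPLC UV against reference peak areas. Testosterone served as positive control.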

[13] = system: dengue virus type 2; assay: Competitive inhibition of Dengue virus serotype-2 NS2B-NS3 protease in presence of aprotinin by fluorescence displacement assay based Cheng-Prusoff plot
[14] = Cytotoxicity against human HuH7 cells infected with West Nile virus assessed as cell viability after 48 hrs by Cell-Titer-Glo luminescent viability assay; type: cell-based, Huh-7
Procedure, shortened: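 Huh-7 cells (10^4/well, DMEM + 10% FBS, overnight) were infected with WT WNV (MOI 0.1) alongside compound, each concentration in triplicate. After 48 h at 37 °C, fresh DMEM was added and viability was measured by CellTiter-Glo luminescence. CC50 was determined.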

[15] = system: West Nile virus; assay: Antiviral activity against West Nile virus infected in human HuH7 cells after 3 days by virus yield reduction assay; type: functional, organism-based; details: Huh-7, 72 h
[16] = system: West Nile virus; assay: Inhibition of West Nile virus NS2B-NS3 protease at 0 to 48 uM incubated for 1 hr by tryptophan quenching assay
[17] = system: dengue virus type 2; assay: Inhibition of Dengue virus serotype-2 NS2B-NS3 protease at 0 to 48 uM incubated for 1 hr by tryptophan quenching assay
[18] = system: West Nile virus; assay: Competitive inhibition of West Nile virus NS2B-NS3 protease in presence of aprotinin by fluorescence displacement assay based Cheng-Prusoff plot
[19] = Selectivity index, ratio of CC50 for African green monkey Vero cells to EC50 for Dengue virus serotype-2 infected in African green monkey Vero cells; type: toxicity, cell-based; details: read-out: Ratio CC50/EC50
[20] = system: dengue virus type 2; assay: Inhibition of Dengue virus serotype-2 NS2B-NS3 protease using 2-Abz-Nle-Lys-Arg-Arg-Ser-(3-NO2)-Tyr-NH2 as substrate preincubated with protein for 15 mins followed by substrate addition measured for 15 mins by FRET assay relative to Bz-Lys-Arg-Phg-NH2
[21] = system: West Nile virus; assay: Inhibition of West Nile virus NS2B-NS3 protease using 2-Abz-Gly-Leu-Lys-Arg-GlyGly-[…]-Tyr-NH2 as substrate preincubated with protein for 15 mins followed by substrate addition measured for 15 mins by FRET assay relative to Bz-Lys-Arg-Phg-NH2

| inhibition [1] | IC50 [2] | inhibition [3] | inhibition [6] | inhibition [7] | IC50 [8] | Retention_time [9] | EC50 [10] | SMILES | CC50 at 48 h [4] | also measured |
| --- | --- | --- | --- | --- | --- | --- | --- | --- | --- | --- |
| 88% | 935 nM | 99.9% | – | – | – | – | – | N=C(N)NCCC[C@H](NC(=O)c1ccccc1)C(=O)N[C@@H](CCCCN)C(=O)N[C@H](C(N)=O)c1ccc(OCc2ccccc2)cc1 | – | – |
| 100% | 215 nM | – | inactive | inactive | 365 nM | 3.6 min | 7600 nM | N=C(N)NCCC[C@H](NC(=O)c1ccc(-c2cccs2)s1)C(=O)N[C@@H](CCCCN)C(=O)N[C@@H](C(N)=O)c1ccc(OCc2ccc(Cl)c(Cl)c2)cc1 | 40000 nM | Papp at 5 h [5]: 0.79 ×10⁻⁶ cm/s; permeability [11]: 2.5% |
| 99.3% | 68 nM | – | inactive | inactive | 231 nM | 2.71 min | 54600 nM | COc1cccc(COc2ccc([C@@H](NC(=O)[C@H](CCCCN)NC(=O)[C@H](CCCNC(=N)N)NC(=O)c3cccs3)C(N)=O)cc2)c1 | > 100000 nM | half-life [12]: 1.55 h |
| 11.4% | – | 16.4% | – | – | – | – | – | NCCCC[C@H](NC(=O)c1ccccc1)C(=O)N[C@@H](C(N)=O)c1ccc(OCc2ccccc2)cc1 | – | – |
| 64% | – | 23.5% | – | – | – | – | – | N=C(N)NCCC[C@@H](NC(=O)[C@@H](CCCCN)NC(=O)c1ccccc1)C(=O)N[C@H](C(N)=O)c1ccc(OCc2ccccc2)cc1 | – | – |
| 99% | 3790 nM | 99.3% | – | – | 3780 nM | – | – | N=C(N)NCCC[C@H](NC(=O)c1ccccc1)C(=O)N[C@@H](CCCCN)C(=O)N[C@@H](C(N)=O)c1ccccc1 (Bz-Arg-Lys-[dPhg]-NH2) | – | – |
| 79.2% | 9700 nM | 96.6% | – | – | – | – | – | N=C(N)NCCC[C@H](NC(=O)c1ccccc1)C(=O)N[C@@H](CCCCN)C(=O)N[C@H](C(N)=O)c1ccc(O)cc1 | – | – |
| 91.3% | 130 nM | – | inactive | inactive | – | 3.34 min | 7120 nM | CC(C)(C)c1ccc(COc2ccc([C@@H](NC(=O)[C@H](CCCCN)NC(=O)[C@H](CCCNC(=N)N)NC(=O)c3ccc(Cl)s3)C(N)=O)cc2)cc1 | > 100000 nM | Papp at 5 h [5]: 0.33 ×10⁻⁶ cm/s; permeability [11]: 0.44% |
| 75.1% | 2030 nM | 98% | – | – | – | – | – | N=C(N)NCCC[C@H](NC(=O)c1ccccc1)C(=O)N[C@@H](CCCCN)C(=O)N[C@@H](C(N)=O)c1ccc(O)cc1 | – | – |
| 19.9% | – | 26.8% | – | – | – | – | – | N=C(N)NCCC[C@@H](NC(=O)[C@@H](CCCCN)NC(=O)c1ccccc1)C(=O)N[C@@H](C(N)=O)c1ccc(OCc2ccccc2)cc1 | – | – |
| 91.7% | – | 77% | – | – | – | – | – | N=C(N)NCCC[C@H](NC(=O)[C@H](CCCCN)NC(=O)c1ccccc1)C(=O)N[C@@H](C(N)=O)c1ccc(OCc2ccccc2)cc1 | – | – |
| 71.3% | – | 29.4% | – | – | – | – | – | N=C(N)NCCC[C@@H](NC(=O)c1ccccc1)C(=O)N[C@H](CCCCN)C(=O)N[C@H](C(N)=O)c1ccc(OCc2ccccc2)cc1 | – | – |
| 100% | 18 nM | – | inactive | inactive | 50 nM | 3.11 min | 20400 nM | N=C(N)NCCC[C@H](NC(=O)c1nccs1)C(=O)N[C@@H](CCCCN)C(=O)N[C@@H](C(N)=O)c1ccc(OCc2ccc(C(F)(F)F)cc2)cc1 | > 100000 nM | inhibition [13]: Active; CC50 at 48 h [14]: > 100000 nM; half-life [12]: 0.75 h; Ki [8]: 39 nM; EC50 [15]: 23400 nM; inhibition [16]: Active; Ki [2]: 12 nM; inhibition [17]: Active; inhibition [18]: Active |
| 98% | 79 nM | – | inactive | inactive | 79 nM | 3.22 min | 4060 nM | N=C(N)NCCC[C@H](NC(=O)c1cccs1)C(=O)N[C@@H](CCCCN)C(=O)N[C@@H](C(N)=O)c1ccc(OCc2ccc(Cl)c(Cl)c2)cc1 | > 100000 nM | CC50 at 48 h [14]: > 100000 nM; selectivity ratio [19]: > 25; EC50 [15]: 23300 nM |
| 101% | 367 nM | 100% | < 30% | inactive | 728 nM | 2.83 min | 7940 nM | N=C(N)NCCC[C@H](NC(=O)c1ccccc1)C(=O)N[C@@H](CCCCN)C(=O)N[C@@H](C(N)=O)c1ccc(OCc2ccccc2)cc1 | > 100000 nM | Ki [8]: 536 nM; Ki [2]: 307 nM; fold change (FC) [20]: 9; fold change (FC) [21]: 80 |
| 27.5% | – | 31% | – | – | – | – | – | N=C(N)NCCC[C@H](NC(=O)c1ccccc1)C(=O)N[C@@H](C(N)=O)c1ccc(OCc2ccccc2)cc1 | – | – |
